b-catenin transl – modulators of beta-catenin nuclear translocation, primary screen, imaging, HeLa cells, immunofluorescence, high-content; AID 1665, 2009; nuclear translocation activity, % at 5 µM; actives 0.3% (n = 190,000);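 active = nuclear translocation activity above 50% at 5 µM, with a well cell count of 50 or more; inconclusive = wells under 50 cells across six images, flagged as toxic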;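 also: per-cell ratio of nuclear to cytoplasmic median beta-catenin stain intensity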
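assay system = human HeLa cells, endogenous beta-catenin | times = compound treatment 24 h, 37°C, 5% CO2 | detection = Anti-beta-catenin immunofluorescence on PFA-fixed, Triton-permeabilized cells, DAPI nuclei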
ROMK primary – ROMK potassium channel modulators, primary screen, cell-based, thallium flux, MLSMR library. Tet-inducible ROMK, thallium flux fluorescence; actives lie on both sides. actives 2% (n = 130,000). AID 1918, 2009. ATP-sensitive inward rectifier potassium channel 1 (Homo sapiens), P48048. B-score at 10 µM;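 active = signal ratio slope over the read window, or its plate-corrected B-score, at least 3 SD from the plate mean, either direction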;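 also: B-score of the F/F0 ratio slope over 7 to 12 s after thallium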
Target sequence (P48048 whole entry, looked up): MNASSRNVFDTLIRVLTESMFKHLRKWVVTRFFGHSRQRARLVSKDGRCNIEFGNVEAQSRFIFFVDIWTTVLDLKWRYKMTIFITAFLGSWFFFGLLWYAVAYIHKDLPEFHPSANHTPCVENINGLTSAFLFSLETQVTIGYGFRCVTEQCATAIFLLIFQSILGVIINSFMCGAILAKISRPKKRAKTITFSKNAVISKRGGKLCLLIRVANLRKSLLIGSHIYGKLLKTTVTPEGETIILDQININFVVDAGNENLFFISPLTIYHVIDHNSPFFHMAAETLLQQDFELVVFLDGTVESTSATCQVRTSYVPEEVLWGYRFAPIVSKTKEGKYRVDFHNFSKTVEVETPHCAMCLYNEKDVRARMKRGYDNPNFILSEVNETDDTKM
MT stabilize HCS – microtubule stabilizers in HeLa cells, primary screen, imaging, high-content imaging; HeLa tubulin immunostaining HCS, 24 h; share of cells brighter than vehicle mean+2SD; % tubulin-high responders, % at 10 µM; actives 0.83% (n = 200,000); AID 2205, 2009;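 active = plate Z-score above 3 for both tubulin-high and condensed-nucleus cell shares, with cell loss under 80%, at 10 µM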;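 also: anti alpha tubulin signal scored within the nucleus-defined area of each cell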
Each line names hits and unclear results; the compound was inactive in the other large screens. In the library only some 1.9% were active in any assay of this set; here they are far more common.

[O-][N+]1=c2ccc(Nc3ccccc3)cc2=NC12CCCCC2	MT stabilize HCS 29
COC(=O)CN(C#N)c1nc(NC(C)C)nc(NC(C)C)n1	none
O=C(N/N=C/c1ccc[nH]1)c1ccc2c(c1)OCO2	none
CCCCCC/C=C/c1ccc(OC)c([C@H]2[C@H]3C=CC[C@@H](C)[C@@H]3C(=O)N2Cc2ccccc2)c1	none (no result: ROMK primary, MT stabilize HCS)
CC(=O)N1CCN(C(=S)c2cccc([N+](=O)[O-])c2)CC1	none
CN(N)c1nc(-c2ccccc2)nnc1C(F)(F)F	none (no result: ROMK primary)
CC1(C)CC(=O)C=C(NCc2ccc(Cl)c(Cl)c2)C1	none
N#CC1=C(SCC(=O)NCc2ccccc2)NC(=O)CC1c1ccco1 (centres undefined)	none (no result: ROMK primary)
O=C(NCc1ccncc1)C(=O)N/N=C/c1cccnc1	none
CC1CCCN(Cc2csc(N)n2)C1 (centres undefined)	none
CSc1nc(N(C)NC(=O)c2ccc(F)cc2)c2ccccc2n1	MT stabilize HCS 33 (no result: ROMK primary)
CNC(=O)c1ccsc1NC(=O)c1ccc(Cl)s1	none (no result: b-catenin transl, ROMK primary)
CCN(/C=N/S(=O)(=O)c1ccc(Cl)cc1)CC	none (no result: ROMK primary)
Cc1[nH]c(-c2ccccn2)nc(=S)c1Cl	ROMK primary 3.5 (no result: MT stabilize HCS)
COCCCN1C(=O)c2[nH]nc(-c3ccccc3O)c2C1c1cccc(Cl)c1 (centres undefined)	MT stabilize HCS 36
Cc1cc(C=C2C(=O)c3ccccc3C2=O)c(C)n1-c1ccc(Cl)cc1	none (no result: ROMK primary)
CCOC(=O)CSC1=C(C#N)C(c2ccccc2OC)CC(=O)N1 (centres undefined)	MT stabilize HCS 21 (no result: ROMK primary)
CC(=O)Nc1nc(=O)c2ccccc2s1	none
O=C(Nc1ccc(-c2nc3cc(NC(=O)c4cccs4)ccc3o2)cc1)c1cccs1	none (no result: b-catenin transl, ROMK primary)
COc1ccccc1-c1cc(C(=O)N/N=C/c2cccs2)c2ccccc2n1	none (no result: b-catenin transl)
COc1ccc(NC2=C(NCCO)C(=O)c3ccccc3C2=O)cc1	MT stabilize HCS 21
CCn1cc(/C=N/NC(=O)c2cc3c(ccc4ccccc43)o2)c2ccccc21	MT stabilize HCS 41
COC(=O)c1[nH]c2cc(OC)ccc2c1NC(=O)c1nonc1C	MT stabilize HCS 37 (no result: ROMK primary)
CN(C)c1ccc(/C=C/C(=O)c2cccc(Br)c2)cc1	MT stabilize HCS 14 (no result: ROMK primary)
S=C1NC[C@H](CC2CCCCC2)N1CC1CCCCC1	none (no result: ROMK primary)
Cc1cc(C(=O)N/N=C/c2ccc(C)o2)c2ccccc2n1	MT stabilize HCS 15
CN(C)c1ccc(C2Nc3ccccc3C(=O)N2CCCN2CCOCC2)cc1 (centres undefined)	none (no result: ROMK primary, MT stabilize HCS)
COc1ccc(C2C(C(=O)c3ccccc3)N3c4ccccc4C=CC3C2[N+](=O)[O-])cc1 (centres undefined)	ROMK primary -3.7
CC(C)NC(=S)Nc1ccc2cn[nH]c2c1	none (no result: b-catenin transl)
COc1ccc(N(CC(=O)N2CCN(c3ccccc3)CC2)S(=O)(=O)c2c(C)noc2C)cc1	none (no result: ROMK primary)
COc1ccc2cc(CN(CC3CCCO3)C(=S)Nc3ccccc3)c(=O)[nH]c2c1 (centres undefined)	MT stabilize HCS 27
Cc1ccc(/C=C2\SC(N3CCCC3)=NC2=O)cc1	none
CCc1cccc(C)c1NC(=O)CN(C)Cc1ccc(Br)cc1	none
CN(C(=O)CSc1nc2c(c(=O)[nH]1)CCC2)c1ccccc1	none
CN(C)/C=C/c1oc2ccc(O)cc2c1[N+](=O)[O-]	none
Cn1c(CNC(=O)c2ccc(F)cc2)nc2ccccc21	none (no result: ROMK primary)
Cc1cc(=O)c(C(=O)O)nn1-c1ccc(Cl)cc1	none (no result: ROMK primary, MT stabilize HCS)
O=C1CCCC(=O)C1C(=O)C1CCN(S(=O)(=O)c2ccccc2)CC1	none
CCC(C(=O)NC1CCCCC1)N(Cc1cccs1)C(=O)c1snc(C(N)=O)c1N (centres undefined)	none (no result: ROMK primary)
COc1ccc(/C=N/Nc2ncccc2[N+](=O)[O-])c(OC)c1	none
C/C(N)=C(/C#N)C(=O)CSc1nc2ccccc2c(=O)n1Cc1ccc(C)cc1	none
COc1ccc(N2CCN(C(=O)c3ccccc3Br)CC2)c([N+](=O)[O-])c1	none
CC(C)CC(=O)Nc1nc2ccc(S(=O)(=O)N3CCOCC3)cc2s1	MT stabilize HCS 49 (no result: ROMK primary)
CCn1nc(NC(=O)Cc2ccc(OC)cc2)c2cc3cc(C)ccc3nc21	none (no result: ROMK primary, MT stabilize HCS)
COc1cccc(C2(O)CCN(C(=O)Cc3cccnc3)CC2)c1	none (no result: ROMK primary)
Cc1ccc(NC(=S)N(CCCN2CCOCC2)Cc2cccnc2)cc1C	none
Cn1cc(/C=C2\SC(=S)N(NC(=O)c3cccc(Cl)c3)C2=O)c2ccccc21	none (no result: ROMK primary, MT stabilize HCS)
CN(NC(=O)c1cccc(Cl)c1)c1nc(-c2ccccc2)nnc1C(F)(F)F	MT stabilize HCS 40 (no result: ROMK primary)
O=C(/C=C/c1ccco1)Oc1cccc2cccnc12	none (no result: ROMK primary, MT stabilize HCS)
COc1cc(OC)cc(C(=O)Nc2c(F)cccc2F)c1	none
CC(C)C(=O)N1CCN(c2ccc(NC(=O)c3ccc([N+](=O)[O-])o3)cc2Cl)CC1	MT stabilize HCS 53
